# NadD inh: NadD (S. aureus) enzyme inhibition | purified NadD enzyme, colorimetric absorbance read-out | inhibition, % at 20 µM | 0.78% of 360,000 active | AID 602399; in the data active means inhibition above about 26%
# Scp1 inh: Scp-1 (human) phosphatase inhibition | 0.88% of 340,000 active | Recombinant Scp1, phosphopeptide, malachite green phosphate absorbance | AID 493091 | Q9GZU7 | inhibition, % at 20 µM;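 active means inhibition above about 50% at 20 µM, limit read from the data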;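 further: plate controls were DMSO wells with enzyme for no effect and wells lacking enzyme for full effect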
#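 Material: truncated SCP-1 phosphatase (76-261aa) / Buffer or medium: 50 mM Tris acetate pH 5.5, 0.005% Tween-20, 10 mM MgCl2 / Compound dosing: one concentration, 20 µM, with 1.0% DMSO / Incubation: 45 min room-temperature reaction, 5 min colour, 30 min stabiliser / Detection: colorimetric free-phosphate detection, absorbance 630 nm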
# SUMO1-SIM PPI: alters human SUMO1 binding to SIM partners; SUMO1 binding to a labelled peptide, TR-FRET, 1 h; inhibition, % at 20 µM; 0.33% of 360,000 active; in the data active means inhibition above about 37%
# Target sequence (P63165 whole entry, looked up): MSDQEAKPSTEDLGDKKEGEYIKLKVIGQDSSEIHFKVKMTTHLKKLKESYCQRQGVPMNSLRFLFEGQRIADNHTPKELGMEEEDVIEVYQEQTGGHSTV
# STEP block: blocks human striatal-enriched tyrosine phosphatase | P54829 | AID 588621 | recombinant STEP, OMFP fluorogenic substrate, fluorescence | 0.25% of 360,000 active | inhibition, % at 20 µM;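 active means inhibition at 20 µM, scaled per plate between control wells, above about 37%, limit read from the data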;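 further: 0% = DMSO with enzyme and substrate and 100% = substrate only without enzyme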
# Target sequence (P54829 whole entry, looked up): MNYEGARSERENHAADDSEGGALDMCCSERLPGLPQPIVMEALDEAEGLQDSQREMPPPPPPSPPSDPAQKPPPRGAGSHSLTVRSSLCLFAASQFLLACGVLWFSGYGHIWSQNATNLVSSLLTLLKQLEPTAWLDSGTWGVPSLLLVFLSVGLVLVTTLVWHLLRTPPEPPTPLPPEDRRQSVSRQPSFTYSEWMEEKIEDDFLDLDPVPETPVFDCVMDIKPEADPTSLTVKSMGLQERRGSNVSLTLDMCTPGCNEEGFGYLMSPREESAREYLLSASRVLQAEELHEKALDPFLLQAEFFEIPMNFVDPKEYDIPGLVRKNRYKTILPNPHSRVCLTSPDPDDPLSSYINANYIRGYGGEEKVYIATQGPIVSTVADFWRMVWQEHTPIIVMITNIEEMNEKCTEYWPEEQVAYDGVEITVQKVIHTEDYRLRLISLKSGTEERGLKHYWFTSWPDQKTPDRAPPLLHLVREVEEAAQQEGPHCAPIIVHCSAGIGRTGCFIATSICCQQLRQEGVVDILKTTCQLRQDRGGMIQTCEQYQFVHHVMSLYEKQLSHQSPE
#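 System: STEP (striatal-enriched tyrosine phosphatase) enzyme, cell-free; medium: Bis-Tris pH 6.0 buffer with DTT, detergent; dosing: 20 µM, 1% DMSO; times: reaction 20 min, ambient temperature; detection: fluorescence, 480/540 nm; read-out basis: normalized % inhibition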
# DNMT1 inh: DNMT1 (human) enzyme inhibition | P26358 | AID 588458 | DNMT1 molecular beacon, Hinp1I cleavage, fluorescence | 0.83% of 360,000 active | inhibition (reported as % activation of signal), % at 10 µM; in the data active means inhibition above about 50%
# LMPTP block: blocks human LMPTP phosphatase; P24666; 0.22% of 360,000 active; recombinant LMPTP-A, OMFP fluorogenic substrate, fluorescence intensity; inhibition, % at 20 µM;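 active means compounds that cut the enzyme signal by at least half of the control window in the single-dose screen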;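 further: plate controls were DMSO wells with enzyme plus substrate for no effect and substrate without enzyme for full effect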
#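 Test system – LMPTP-A phosphatase enzyme · Quantity – 0.625 nM LMPTP-A final · Reagent – OMFP substrate, 400 µM final · Dosing – one test concentration per compound, 20 µM, with 3% DMSO overall · Timing – 50 min enzyme reaction at room temperature, protected from light · Detection – fluorescence intensity · Controls – substrate-only low control, DMSO enzyme-plus-substrate high control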
# Beacon interf DR: shows spectral interference in the DNMT1 beacon assay. 200 tested, under 10 active. IC50, µM. AID 602382. molecular beacon fluorescence, spectral interference counter-screen. shares compounds with DNMT1 inh; call rule not given here
# DNMT1 confirm: confirmation of human DNMT1 inhibitors; shares compounds with DNMT1 inh; DNMT1 molecular beacon HinP1I cleavage, fluorescence; inhibition, % at 10 µM; 8% of 2,300 active;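 active means average inhibition of at least 30% in the single-concentration confirmation test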
# DNMT1 interf: counter-screen for DNMT1 inhibitors: spectral interference; shares compounds with DNMT1 inh; DNMT1 molecular beacon spectral interference counterscreen, fluorescence 485/520; activation (fluorescence interference), % at 10 µM; 1% of 2,300 active;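 active means activation of at least 30% at 10 µM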;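 further: DNMT1 catalytic domain with a HinP1I cleavage step and a FAM/dabcyl DNA beacon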
# Active calls of the source: *; . = not tested or not shown. In the library only some 2.3% were active in any assay of this set; here they are far more common.
SMILES,NadD inh,Scp1 inh,SUMO1-SIM PPI,STEP block,DNMT1 inh,LMPTP block,DNMT1 confirm,DNMT1 interf,others
Cc1cc2nc(-c3ccco3)c(CC(C)(C)C)n2c(C)c1Br,7.3,.,1.6,-2.1,25.7,3.2,.,.,
CCCCN(C)C(=O)CSc1nc(NCc2ccc(OC)cc2)c2ccccc2n1,-3.1,-0.3,4.3,18.3,-1.4,-0.1,.,.,
Cc1cc(F)ccc1S(=O)(=O)Nc1ccccc1C(=O)NC1CCN(Cc2ccccc2)CC1,-1.4,3.4,-0.8,5.0,-7.0,-1.7,.,.,
CC(C)(C)OC(=O)NCc1ccc(NC(=O)c2nc[nH]c2C(=O)NCCNC(=O)c2[nH]cnc2C(=O)Nc2ccc(CNC(=O)OC(C)(C)C)cc2)cc1,25.3,4.1,0.1,-4.0,64.5*,-3.7,0.7,-4.8,
NS(=O)(=O)c1ccc(NC(=O)c2cccc(N3C(=O)c4ccccc4C3=O)c2)cc1,-3.6,6.2,93.6*,37.8,54.9*,38.3,7.5,2.1,
O=C(Nc1cccnc1Oc1ccc(Cl)cc1)c1cccc2ccccc12,1.4,-9.8,0.6,-1.1,0.4,2.3,.,.,
O=C(c1cc2ccccc2o1)N1CCN(Cc2nc3ccccc3s2)CC1,13.0,.,0.0,3.7,2.6,0.1,.,.,
CC(=O)Nc1ccc(S(=O)(=O)N/N=C/c2ccc(C)s2)cc1,-3.2,-2.0,-2.1,-3.5,-1.0,0.4,.,.,
CC(=O)Nc1ccc(NC2=CC(=O)c3ccccc3C2=O)cc1,-5.7,48.9,-5.7,24.1,4.2,6.6,.,.,
O=C(COc1ccc(/C=N/NC(=O)c2ccncc2)cc1)Nc1cccc([N+](=O)[O-])c1,1.9,8.1,-14.5,0.5,-3.8,0.9,.,.,
Cc1cc(NC(=O)CSc2nc3sc4c(c3c(=O)n2C)CCCC4)no1,-6.0,3.1,1.8,0.5,55.8*,0.5,2.9,-9.7,
O=C(C1COc2ccccc2O1)N1CCc2ccccc21 (configuration not stated),-6.3,74.0*,8.2,6.0,57.8*,2.0,10.7,2.5,
Nc1nc(=S)c2ncn([C@@H]3O[C@H](CO)[C@@H](O)[C@H]3O)c2[nH]1,-1.7,-8.8,1.8,2.3,4.3,-1.4,.,.,
O=C1COc2ccc(C(=O)COC(=O)/C=C/c3ccc(Br)o3)cc2N1,25.0,81.2*,81.0*,29.9,100.3*,71.1*,26.8,-4.1,Beacon interf DR=>99
COc1ccc(/C=C(\C#N)C(=O)Nc2cc(C)c(Cl)cc2OC)cc1O,-1.8,-6.8,5.0,6.3,70.1*,8.0,5.3,-2.2,
Cn1ccc(C(=O)Nc2ccc(Br)cc2Br)n1,-5.1,-2.6,-0.2,6.1,-4.0,0.4,.,.,
CC(=O)c1c(C)[nH]c(C(=O)CSc2ncnc3sc(-c4ccccc4)cc23)c1C,2.0,-3.9,-1.1,1.0,53.0*,1.2,-0.3,1.3,
O=C(NC(Cc1c[nH]c2ccccc12)C(=O)N1CCOCC1)c1cccs1 (configuration not stated),-0.1,0.4,1.4,1.7,-0.2,0.9,.,.,
COC(=O)C1CCN(C2CC(=O)N(c3cc(C)cc(C)c3)C2=O)CC1 (configuration not stated),-6.2,-8.0,-2.1,-1.0,2.0,-0.9,.,.,
Cc1ccc(C(=O)O)cc1-n1c(C)cc(C=O)c1C,6.7,30.8,-4.8,6.0,28.0,0.1,.,.,
C=CCn1c(NC(=O)c2ccccc2Cl)c(C#N)c2nc3ccccc3nc21,3.5,-7.2,53.0*,4.2,63.9*,11.8,-1.2,-3.6,
NS(=O)(=O)c1ccc(-c2ccc(/C=N/NC(=O)c3ccccc3O)o2)cc1,-1.7,6.0,-21.7,-1.3,11.4,1.7,.,.,
O=c1nc2c(O)cccn2c2c1c(=O)[nH]c1ccccc12,7.9,54.8*,31.1,56.9*,105.1*,65.2*,6.2,4.1,
CC(C)(C)OC(=O)C[C@@H]1C/C=C\C[C@@H](CC(=O)N[C@@H](CO)Cc2ccccc2)C(=O)N2CCC[C@@H]2COC1=O,-12.3,-1.9,-2.6,1.4,0.9,3.0,.,.,
O=C(CCCN1C(=O)/C(=C/c2ccco2)SC1=S)Nc1cccc(C(=O)O)c1,-4.8,51.2*,50.3*,17.8,86.1*,5.6,0.5,-3.9,
SMILES,NadD inh,Scp1 inh,SUMO1-SIM PPI,STEP block,DNMT1 inh,LMPTP block,DNMT1 confirm,DNMT1 interf,others
CCOC(=O)c1c(C)[nH]c(C)c1C(=O)CSc1nc2ccccc2c(=O)n1-c1ccc(CC)cc1,5.5,-20.6,4.9,-0.7,-19.3,4.3,.,.,
Cc1cccc(NC(=O)c2nc[nH]c2C(=O)NCCCNC(=O)c2[nH]cnc2C(=O)Nc2cccc(C)c2)c1,16.1,-0.2,5.5,4.7,73.1*,1.6,1.6,-0.2,
O=C(CCCN1C(=O)/C(=C/c2cccs2)SC1=S)NNC(=O)c1ccncc1,15.0,-2.7,-9.9,0.0,-10.1,3.4,.,.,
CC1CCN(S(=O)(=O)c2ccc(NC(=O)Cn3nnc(-c4ccccc4)n3)cc2)CC1,7.2,-3.5,2.0,2.9,56.2*,0.4,5.2,9.4,
O=C(O)c1cccc(N2C(=O)c3cc([N+](=O)[O-])cc4cc([N+](=O)[O-])cc(c34)C2=O)c1,-2.2,69.1*,29.3,31.8,84.7*,5.6,18.3,-1.0,
O=C(OCC(=O)N1CCCC1=O)c1cc2ccccc2o1,-3.4,-7.7,1.0,-0.4,0.0,-0.7,.,.,
CC1(C)CC(=O)C/C(=N/NC(=O)COc2ccc3ccccc3c2Br)C1,19.4,-1.8,-10.4,0.4,-11.6,1.1,.,.,
CCOc1cc(/C=C2\C(=O)N(c3nc(-c4ccc(Br)cc4)cs3)N=C2c2ccccc2)ccc1O,76.5*,-16.1,21.3,3.9,95.6*,10.3,92.8*,-4.9,Beacon interf DR=>99
O=C(CN1C(=O)/C(=C/c2ccco2)SC1=S)NC1CCS(=O)(=O)C1 (configuration not stated),10.9,58.4*,30.9,45.1*,75.9*,6.8,2.9,-1.0,
CCOCCCNC(=O)C1CCN(S(=O)(=O)N2CCCC2)CC1,-7.6,-5.7,1.3,-1.5,72.5*,0.5,3.3,3.7,
CCC(=O)N1N=C(c2c(-c3ccccc3)c3cc(Cl)ccc3[nH]c2=O)CC1c1ccco1 (configuration not stated),5.2,-3.7,1.9,1.5,52.0*,-1.0,-0.5,1.0,
CCOC(=O)/C(=C/C=C1\Sc2cc(OCC)c(OCC)cc2N1CC)C(C)=O,-3.7,2.5,-171.5,-133.7,46.1,17.0,.,.,
CC(C)C[C@H]1CNC(=S)N1C[C@H]1CCCN1C[C@H](Cc1ccc(O)cc1)N1C[C@H](Cc2ccc(O)cc2)N(CCc2ccccc2)C1=S,21.9,.,4.0,5.6,-45.4,3.1,.,.,
CCc1ccc(NC(=O)CNS(=O)(=O)c2c(C)noc2C)cc1,-4.7,-13.9,10.4,-1.1,68.5*,0.8,2.8,0.8,
